Legend:
Format in all cases: functional
[1] = tested on: HeLa; experiment: Cell cycle arrest in human HeLa cells pretreated with 10 uM Dexamethasone for 1 hr assessed as G2/M phase accumulation at 100 uM after 24 hrs by FACS
Summary of the method: (§1)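 HeLa cells pretreated for 1 h with the listed agent (10 mM GSH ethyl ester, 10 µM dexamethasone, 10 µM pifithrin, 100 µM Boc-Asp(OMe)-fmk or 5 µM cyclosporin A), then given 100 µM compound for 24 h. Cells fixed in PBS-MeOH, stained with PI/RNase and analysed by flow cytometry for DNA content. At least three experiments, one representative shown.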

[2] = tested on: HeLa; experiment: Cell cycle arrest in human HeLa cells assessed as G2/M phase accumulation at 25 after 24 hrs by FACS
Summary of the method: (§2)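 HeLa cells seeded 5 × 10^5 per dish 48 h ahead in DMEM with 10% FCS, then exposed to compound for 24 h (DMSO 0.1% final). Adherent and floating cells pooled, fixed in PBS-MeOH (1:2) at 4 °C for at least 18 h, and stained with PI (50 µg/mL) plus RNase A for 30 min at room temperature. Flow cytometry at 488 nm excitation, doublets gated out; phase percentages taken from DNA histograms.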

[3] = tested on: HeLa; experiment: Cell cycle arrest in human HeLa cells assessed as S phase accumulation at 25 50 after 24 hrs by FACS; summary of the method: as §2
[4] = tested on: HeLa; experiment: Cell cycle arrest in human HeLa cells assessed as G1 phase accumulation at 100 uM after 24 hrs by FACS; summary of the method: as §2
[5] = tested on: HeLa; experiment: Induction of apoptosis in human HeLa cells assessed as increase in intracellular hydrogen peroxide level at 100 uM after 1 hr by FACS relative to untreated control
Summary of the method: (§3)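 HeLa cells at 80% confluence were refed and exposed to 100 µM for 1, 3 or 24 h. They were loaded with 10 µM DCFH-DA for 30 min in the dark, trypsinized and resuspended in PBS. DCF fluorescence was measured by flow cytometry and expressed as fold versus untreated cells. At least three experiments.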

[6] = tested on: HeLa; experiment: Induction of apoptosis in human HeLa cells assessed as increase in intracellular hydrogen peroxide level at 100 uM after 3 hrs by FACS relative to untreated control; summary of the method: as §3
[7] = tested on: HeLa; experiment: Induction of apoptosis in human HeLa cells assessed as increase in intracellular nitric oxide level at 100 uM after 24 hrs by FACS relative to untreated control
Summary of the method: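 HeLa cells at 80% confluence were exposed to 100 µM for 1, 3 or 24 h and then stained with 1 µM DAF-2 for 10 min in the dark. After trypsinization, DAF-2 fluorescence was measured by flow cytometry and taken as fold versus untreated cells. At least three experiments.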

[8] = tested on: HeLa; experiment: Induction of apoptosis in human HeLa cells assessed as increase in intracellular glutathione-depleted cell population at 25 uM after 24 hrs by FACS
Summary of the method: (§4)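 HeLa cells at 80% confluence got fresh medium and were exposed for 24 h. Adherent and floating cells were pooled, adjusted to (1-2) × 10^6/mL and stained with 25 µM CMF-DA for 30 min at 37 °C. After washing, flow cytometry scored the percentage of GSH-negative cells. At least three experiments.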

[9] = tested on: HeLa; experiment: Induction of apoptosis in human HeLa cells assessed as increase in intracellular glutathione-depleted cell population at 50 uM after 24 hrs by FACS; summary of the method: as §4
[10] = tested on: HeLa; experiment: Induction of apoptosis in human HeLa cells assessed as increase in intracellular glutathione-depleted cell population at 100 uM after 24 hrs by FACS; summary of the method: as §4
[11] = tested on: HeLa; experiment: Induction of apoptosis in human HeLa cells assessed as number of cells with decreased mitochondrial membrane potential at 100 uM after 12 hrs by measuring rhodamine 123 fluorescence intensity; parameters: scale not given: the % may be the effect or the level left
Summary of the method: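 Cells in DMEM/10% FCS, medium renewed at 80% confluence, then 100 µM agent (0.1% DMSO final) for 1–24 h. Stained with 5 µM rhodamine 123 for 30 min in the dark, washed, trypsinized and resuspended in PBS; flow cytometry, percentage of cells with weak rhodamine 123 staining (reduced ΔΨm); at least three experiments, representative shown.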

[12] = tested on: HeLa; experiment: Induction of apoptosis in human HeLa cells assessed as increase caspase 3/7 activities at 100 uM after 3 hrs by FACS relative to control
Summary of the method: (§5)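 After 3–24 h exposure at 100 µM, HeLa cells were trypsinized. 1 × 10^6 cells in DMEM were mixed 1:1 with Z-DEVD-R110 substrate reagent and incubated 1 h at 37 °C, then washed. Released R110 read per cell by flow cytometry (ex 488/em 520 nm) and expressed as fold over untreated cells. At least three runs.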

[13] = tested on: HeLa; experiment: Induction of apoptosis in human HeLa cells assessed as increase caspase 3/7 activities at 100 uM after 6 hrs by FACS relative to control; summary of the method: as §5
[14] = tested on: HeLa; experiment: Induction of apoptosis in human HeLa cells assessed as increase caspase 3/7 activities at 100 uM after 9 hrs by FACS relative to control; summary of the method: as §5
[15] = tested on: HeLa; experiment: Induction of apoptosis in human HeLa cells assessed as increase p53 expression at 100 uM after 3 hrs by FACS
Summary of the method: (§6)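 HeLa seeded at 5 × 10^5 cells/dish 48 h before, in DMEM with 10% FCS; medium renewed at 60% confluence, then 100 µM agent (0.1% DMSO final) for 0–24 h. Pooled floating and adherent cells fixed in 1% paraformaldehyde (15 min, 4 °C), permeabilized in 70% EtOH (30 min, 4 °C), then FITC-conjugated mouse anti-p53 mAb (1 h, 37 °C), PI/RNase counterstain; flow cytometry, % p53-positive cells; ≥3 experiments.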

[16] = tested on: HeLa; experiment: Induction of apoptosis in human HeLa cells assessed as increase p53 expression at 100 uM after 6 hrs by FACS; summary of the method: as §6
[17] = tested on: HeLa; experiment: Induction of apoptosis in human HeLa cells pretreated with 10 mM glutathione ethyl ester for 1 hr at 100 uM after 24 hrs by TUNEL assay
Summary of the method: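 HeLa in DMEM/10% FCS, untreated or pretreated 1 h with listed inhibitor, then 100 µM agent (0.1% DMSO final) for 24 h. Pooled cells fixed in 1% paraformaldehyde (30 min, 4 °C), 70% EtOH (30 min, −20 °C); strand breaks labelled with TdT/fluorescein-BrdUTP (1 h, 37 °C), PI/RNase counterstain; flow cytometry, % apoptotic cells; ≥3 experiments.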

[18] = tested on: HeLa; experiment: Cell cycle arrest in human HeLa cells pretreated with 10 mM glutathione ethyl ester for 1 hr assessed as S phase accumulation at 100 uM after 24 hrs by FACS; summary of the method: as §1
[19] = tested on: HeLa; experiment: Cell cycle arrest in human HeLa cells pretreated with 100 uM Boc-Asp(OMe)-fmk for 1 hr assessed as S phase accumulation at 100 uM after 24 hrs by FACS; summary of the method: as §1
[20] = tested on: HeLa; experiment: Cell cycle arrest in human HeLa cells pretreated with 5 uM cyclosporin A for 1 hr assessed as G1 phase accumulation at 100 uM after 24 hrs by FACS; summary of the method: as §1
[21] = tested on: HeLa; experiment: Cell cycle arrest in human HeLa cells pretreated with 10 uM pifithrin-alpha for 1 hr assessed as G1 phase accumulation at 100 uM after 24 hrs by FACS; summary of the method: as §1
[22] = tested on: HeLa; experiment: Cell cycle arrest in human HeLa cells pretreated with 10 uM pifithrin-alpha for 1 hr assessed as S phase accumulation at 100 uM after 24 hrs by FACS; summary of the method: as §1

`CCCCCCCCCCCCC/C=C(/C(=O)OC)[C@@H](O)C(C)=O` [SECOKOTOMOLIDE A] showed an Activity [1] of 12.3%, an Activity [2] of 28.7% and an Activity [3] of 20.3%. The Activity [4] was 65.2%, the “fold change (FC)” value [5] was 3.4 and the “fold change (FC)” value [6] was 2.9. The “fold change (FC)” value [7] was 2.1, the Activity [8] was 49% and the Activity [9] was 92%. The Activity [10] was 98%, the Activity [11] was 75.1% and the “fold change (FC)” value [12] was 3.5. The “fold change (FC)” value [13] was 5.9, the “fold change (FC)” value [14] was 9.9 and the Activity [15] was 0.5%. The Activity [16] was 3.2%, the Activity [17] was 5.43% and the Activity [18] was 8.4%. It also gave an Activity [19] of 13.6%, an Activity [20] of 47.7% and an Activity [21] of 51.3%. For the same molecule, the Activity [22] was 48.5%.

— ChEMBL document CHEMBL1157968, “Chemical and cytotoxic constituents from the leaves of Cinnamomum kotoense” (2006)
